Data as given in article PMC6361391 (Chemical communications (Cambridge, England), 2017).
In brackets after ≈: the same amount, converted by molar mass. Where a SMILES comes first, the peptide text is derived from it. Bridges are numbered along the chain shown (N, C = ends). [ ]: non-standard residue; d: D form. d(aIle) = CC[C@H](C)[C@@H](N)C(=O)O; dNMeF = CN[C@H](Cc1ccccc1)C(=O)O

How the values were obtained:
[1] = assay type: physicochemical; details: pH 7.4
[2] = system: Staphylococcus epidermidis ATCC 14990; assay type: cell-based
[3] = system: Bacillus subtilis ATCC 6051; assay type: cell-based
[4] = system: Staphylococcus aureus ATCC 29213; assay type: cell-based
[5] = system: Enterococcus durans ATCC 6056; assay type: cell-based
[6] = system: Streptococcus salivarius ATCC 13419; assay type: cell-based
Gram-positive bacteria = test: MIC assays, overall activity across the Gram-positive bacteria; assay type: cell-based; details: overall grade (good, moderate, poor) from the MIC assays
Procedure, shortened: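 Five Gram-positive species, with E. coli as a Gram-negative negative control and the parent natural antibiotic as a positive control. The test compound was tested at 32, 16, 8, 4, 2, 1, 0.5 and 0.25 μg/mL (final), diluted from a 10 mg/mL stock in sterilized DMSO. Minimum inhibitory concentration was the read-out.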

[7] = system: Escherichia coli ATCC 10798; assay type: cell-based
[8] = cited from earlier work

CC[C@H](C)[C@H](NC(=O)[C@H](NC(=O)[C@@H](CCC(N)=O)NC(=O)[C@H](CO)NC(=O)[C@H](C)NC(=O)[C@@H](Cc1ccccc1)NC)[C@@H](C)CC)C(=O)N[C@@H](CO)C(=O)N[C@H]1C(=O)N[C@@H](C)C(=O)N[C@@H](CCCCN)C(=O)N[C@@H]([C@@H](C)CC)C(=O)O[C@H]1C [Ala2,Lys10-teixobactin] (H-[dNMeF]AS[dQ][d(aIle)]IS[dT]AKI; ester 8-C)
solubility in PBS buffer [1]: good | MIC, Staphylococcus epidermidis ATCC 14990 [2]: 32 µg/mL (≈ 27.2 µM) | MIC, Bacillus subtilis ATCC 6051 [3]: 32 µg/mL (≈ 27.2 µM) | MIC, Staphylococcus aureus ATCC 29213 [4]: >32 µg/mL | MIC, Enterococcus durans ATCC 6056 [5]: >32 µg/mL | MIC, Streptococcus salivarius ATCC 13419 [6]: 32 µg/mL (≈ 27.2 µM) | antibiotic activity (Gram-positive bacteria): poor | MIC, Escherichia coll ATCC 10798 [7]: >32 µg/mL

CC[C@H](C)[C@H](NC(=O)[C@@H](Cc1ccccc1)NC)C(=O)N[C@@H](C)C(=O)N[C@H](CCC(N)=O)C(=O)N[C@@H](C(=O)N[C@H](C(=O)N[C@@H](CO)C(=O)N[C@H]1C(=O)N[C@@H](C)C(=O)N[C@@H](CCCCN)C(=O)N[C@@H]([C@@H](C)CC)C(=O)O[C@H]1C)[C@@H](C)CC)[C@@H](C)CC [Ala3,Lys10-teixobactin] (H-[dNMeF]IA[dQ][d(aIle)]IS[dT]AKI; ester 8-C)
MIC, Staphylococcus epidermidis ATCC 14990 [2]: 1 µg/mL (≈ 0.833 µM) | MIC, Bacillus subtilis ATCC 6051 [3]: 1 µg/mL (≈ 0.833 µM) | MIC, Staphylococcus aureus ATCC 29213 [4]: 0.5 µg/mL (≈ 0.416 µM) | MIC, Enterococcus durans ATCC 6056 [5]: 4 µg/mL (≈ 3.33 µM) | MIC, Streptococcus salivarius ATCC 13419 [6]: 0.5 µg/mL (≈ 0.416 µM) | antibiotic activity (Gram-positive bacteria): good | MIC, Escherichia coll ATCC 10798 [7]: >32 µg/mL

CC[C@H](C)[C@H](NC(=O)[C@@H](Cc1ccccc1)NC)C(=O)N[C@@H](CO)C(=O)N[C@H](CCC(N)=O)C(=O)N[C@@H](C(=O)N[C@@H](C)C(=O)N[C@@H](CO)C(=O)N[C@H]1C(=O)N[C@@H](C)C(=O)N[C@@H](CCCCN)C(=O)N[C@@H]([C@@H](C)CC)C(=O)O[C@H]1C)[C@@H](C)CC [Ala6,Lys10-teixobactin] (H-[dNMeF]IS[dQ][d(aIle)]AS[dT]AKI; ester 8-C)
solubility in PBS buffer [1]: good | MIC, Staphylococcus epidermidis ATCC 14990 [2]: >32 µg/mL | MIC, Bacillus subtilis ATCC 6051 [3]: >32 µg/mL | MIC, Staphylococcus aureus ATCC 29213 [4]: >32 µg/mL | MIC, Enterococcus durans ATCC 6056 [5]: >32 µg/mL | MIC, Streptococcus salivarius ATCC 13419 [6]: >32 µg/mL | antibiotic activity (Gram-positive bacteria): poor | MIC, Escherichia coll ATCC 10798 [7]: >32 µg/mL

CC[C@H](C)[C@H](NC(=O)[C@@H](Cc1ccccc1)NC)C(=O)N[C@@H](CO)C(=O)N[C@H](CCC(N)=O)C(=O)N[C@@H](C(=O)N[C@H](C(=O)N[C@@H](C)C(=O)N[C@H]1C(=O)N[C@@H](C)C(=O)N[C@@H](CCCCN)C(=O)N[C@@H]([C@@H](C)CC)C(=O)O[C@H]1C)[C@@H](C)CC)[C@@H](C)CC [Ala7,Lys10-teixobactin] (H-[dNMeF]IS[dQ][d(aIle)]IA[dT]AKI; ester 8-C)
solubility in PBS buffer [1]: good | MIC, Staphylococcus epidermidis ATCC 14990 [2]: 32 µg/mL (≈ 26.7 µM) | MIC, Bacillus subtilis ATCC 6051 [3]: 32 µg/mL (≈ 26.7 µM) | MIC, Staphylococcus aureus ATCC 29213 [4]: >32 µg/mL | MIC, Enterococcus durans ATCC 6056 [5]: >32 µg/mL | antibiotic activity (Gram-positive bacteria): poor | MIC, Escherichia coll ATCC 10798 [7]: >32 µg/mL

CC[C@H](C)[C@H](NC(=O)[C@@H](Cc1ccccc1)NC)C(=O)N[C@@H](CO)C(=O)N[C@H](CCC(N)=O)C(=O)N[C@@H](C(=O)N[C@H](C(=O)N[C@@H](CO)C(=O)N[C@H]1C(=O)N[C@@H](C)C(=O)N[C@@H](C)C(=O)N[C@@H]([C@@H](C)CC)C(=O)O[C@H]1C)[C@@H](C)CC)[C@@H](C)CC [Ala10-teixobactin]
MIC, Staphylococcus epidermidis ATCC 14990 [2]: 4 µg/mL (≈ 3.45 µM) | MIC, Staphylococcus aureus ATCC 29213 [4]: 1 µg/mL (≈ 0.863 µM) | MIC, Enterococcus durans ATCC 6056 [5]: 8 µg/mL (≈ 6.9 µM) | MIC, Streptococcus salivarius ATCC 13419 [6]: 1 µg/mL (≈ 0.863 µM) | antibiotic activity (Gram-positive bacteria): moderate | MIC, Escherichia coll ATCC 10798 [7]: >32 µg/mL

CC[C@H](C)[C@H](NC(=O)[C@@H](Cc1ccccc1)NC)C(=O)N[C@@H](CO)C(=O)N[C@H](C)C(=O)N[C@@H](C(=O)N[C@H](C(=O)N[C@@H](CO)C(=O)N[C@H]1C(=O)N[C@@H](C)C(=O)N[C@@H](CCCCN)C(=O)N[C@@H]([C@@H](C)CC)C(=O)O[C@H]1C)[C@@H](C)CC)[C@@H](C)CC [D-Ala4,Lys10-teixobactin] (H-[dNMeF]IS[dA][d(aIle)]IS[dT]AKI; ester 8-C)
solubility in PBS buffer [1]: good | MIC, Staphylococcus epidermidis ATCC 14990 [2]: 4 µg/mL (≈ 3.45 µM) | MIC, Bacillus subtilis ATCC 6051 [3]: 4 µg/mL (≈ 3.45 µM) | MIC, Staphylococcus aureus ATCC 29213 [4]: 1 µg/mL (≈ 0.862 µM) | MIC, Streptococcus salivarius ATCC 13419 [6]: 2 µg/mL (≈ 1.72 µM) | antibiotic activity (Gram-positive bacteria): moderate | MIC, Escherichia coll ATCC 10798 [7]: >32 µg/mL

CC[C@H](C)[C@H](NC(=O)[C@@H](C)NC(=O)[C@@H](CCC(N)=O)NC(=O)[C@H](CO)NC(=O)[C@@H](NC(=O)[C@@H](Cc1ccccc1)NC)[C@@H](C)CC)C(=O)N[C@@H](CO)C(=O)N[C@H]1C(=O)N[C@@H](C)C(=O)N[C@@H](CCCCN)C(=O)N[C@@H]([C@@H](C)CC)C(=O)O[C@H]1C [D-Ala5,Lys10-teixobactin] (HELM PEPTIDE1{[CN[C@H](Cc1ccccc1)C(=O)[*:2]].I.S.[dQ].[dA].I.S.[C[C@H](O[*:3])[C@@H](N[*:1])C(=O)[*:2]].A.K.I}$PEPTIDE1,PEPTIDE1,8:R3-11:R2$$$V2.0)
solubility in PBS buffer [1]: good | MIC, Staphylococcus aureus ATCC 29213 [4]: >32 µg/mL | MIC, Enterococcus durans ATCC 6056 [5]: >32 µg/mL | antibiotic activity (Gram-positive bacteria): poor | MIC, Escherichia coll ATCC 10798 [7]: >32 µg/mL

CC[C@H](C)[C@H](NC(=O)[C@@H](Cc1ccccc1)NC)C(=O)N[C@@H](CO)C(=O)N[C@H](CCC(N)=O)C(=O)N[C@@H](C(=O)N[C@H](C(=O)N[C@@H](CO)C(=O)N[C@H]1C(=O)N[C@@H](C)C(=O)N[C@@H](CCCCN)C(=O)N[C@@H](C)C(=O)O[C@H]1C)[C@@H](C)CC)[C@@H](C)CC [Lys10,Ala11-teixobactin] (H-[dNMeF]IS[dQ][d(aIle)]IS[dT]AKA; ester 8-C)
solubility in PBS buffer [1]: good | MIC, Staphylococcus epidermidis ATCC 14990 [2]: 8 µg/mL (≈ 6.81 µM) | MIC, Bacillus subtilis ATCC 6051 [3]: 8 µg/mL (≈ 6.81 µM) | MIC, Staphylococcus aureus ATCC 29213 [4]: 4 µg/mL (≈ 3.41 µM) | MIC, Enterococcus durans ATCC 6056 [5]: >32 µg/mL | MIC, Streptococcus salivarius ATCC 13419 [6]: 2 µg/mL (≈ 1.7 µM) | antibiotic activity (Gram-positive bacteria): moderate | MIC, Escherichia coll ATCC 10798 [7]: >32 µg/mL

CC[C@H](C)[C@H](NC(=O)[C@@H](Cc1ccccc1)NC)C(=O)N[C@@H](CO)C(=O)N[C@H](CCC(N)=O)C(=O)N[C@@H](C(=O)N[C@H](C(=O)N[C@@H](CO)C(=O)N[C@H]1C(=O)N[C@@H](C)C(=O)N[C@@H](CCCCN)C(=O)N[C@@H]([C@@H](C)CC)C(=O)O[C@H]1C)[C@@H](C)CC)[C@@H](C)CC [Lys10-teixobactin]
MIC values reported previously ([8]; earlier report of the same group): 0.25 to 1 µg/mL | MIC, Staphylococcus epidermidis ATCC 14990 [2]: 0.5 to 1 µg/mL | MIC, Bacillus subtilis ATCC 6051 [3]: 1 µg/mL (≈ 0.822 µM) | MIC, Staphylococcus aureus ATCC 29213 [4]: 0.5 µg/mL (≈ 0.411 µM) | MIC, Enterococcus durans ATCC 6056 [5]: 2 µg/mL (≈ 1.64 µM) | MIC, Streptococcus salivarius ATCC 13419 [6]: 0.5 µg/mL (≈ 0.411 µM) | antibiotic activity (Gram-positive bacteria): good | MIC, Escherichia coll ATCC 10798 [7]: >32 µg/mL

CC[C@H](C)[C@H](NC(=O)[C@@H](C)NC)C(=O)N[C@@H](CO)C(=O)N[C@H](CCC(N)=O)C(=O)N[C@@H](C(=O)N[C@H](C(=O)N[C@@H](CO)C(=O)N[C@H]1C(=O)N[C@@H](C)C(=O)N[C@@H](CCCCN)C(=O)N[C@@H]([C@@H](C)CC)C(=O)O[C@H]1C)[C@@H](C)CC)[C@@H](C)CC [N-Me-D-Ala1,Lys10-teixobactin]
solubility in PBS buffer [1]: good | MIC, Staphylococcus epidermidis ATCC 14990 [2]: >32 µg/mL | MIC, Bacillus subtilis ATCC 6051 [3]: >32 µg/mL | MIC, Staphylococcus aureus ATCC 29213 [4]: >32 µg/mL | MIC, Enterococcus durans ATCC 6056 [5]: >32 µg/mL | MIC, Streptococcus salivarius ATCC 13419 [6]: >32 µg/mL | antibiotic activity (Gram-positive bacteria): poor | MIC, Escherichia coll ATCC 10798 [7]: >32 µg/mL

Lys3,Arg10-teixobactin
antibiotic activity ([8]; lysine scan of Arg10-teixobactin): active

lipobactin
loss in activity relative to Arg10-teixobactin ([8]; residues 1 to 5 replaced with a dodecanoyl group): two- to fourfold loss in activity
